# Screens from PubChem BioAssay.
# Rows were chosen to be rich in hits. Some 3.3% of all compounds tested hit in one or more screens of this group.
# rCAG RNA binder: binders of r(CAG) RNA repeats, primary screen, biochemical, fluorescence. r(CAG) RNA repeat, TO-PRO-1 dye displacement fluorescence. inhibition, % at 3 µM. 370,000 tested, 1.3% active. AID 651821, 2012;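 active = inhibition above the plate cutoff, the mean of all test compounds on that plate plus 3 SD, cut at about 35% in these data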;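 note: 0% = DMSO alone and 100% = 100 µM mitoxantrone as full dye displacement; higher means more dye released from RNA so lower well fluorescence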
# ABHD4 inh: ABHD4 inhibitors, primary screen, biochemical, fluorescence polarization, mouse. (Lyso)-N-acylphosphatidylethanolamine lipase (Mus musculus), Q8VD66. purified mABHD4, FP-Rh probe fluorescence polarization. inhibition, % at 8.92 µM. 370,000 tested, 0.54% active. AID 720543, 2013;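 active = inhibition exceeding the mean over every tested compound plus 3 SD, cut at about 30% in these data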;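 note: 0% = plate median of compound wells and 100% = S159A mutant with DMSO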
#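 Test system: mABHD4 protein; Read-out basis: % inhibition; Incubation: 45 min + 60 min at 25 °C; Repeats: single replicate; Technique: fluorescence polarization with parallel and perpendicular emission, 525/598 nm; Compound: 8.92 µM, single dose; Benchmarks: full inhibition S159A mutant plus DMSO, zero as sample-well median.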
# PRMT1 inh: PRMT1 methyltransferase inhibitors, primary screen, biochemical, fluorescence polarization | inhibition, % at 2.79 µM | AID 652257, 2013 | recombinant PRMT1, activity-based probe fluorescence polarization | Protein arginine N-methyltransferase 1 (Homo sapiens), Q99873 | 370,000 tested, 1.3% active;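 active = inhibition above about 21% made by adding two undisclosed values, limit read from the data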
# Target sequence (Q99873 whole entry, looked up): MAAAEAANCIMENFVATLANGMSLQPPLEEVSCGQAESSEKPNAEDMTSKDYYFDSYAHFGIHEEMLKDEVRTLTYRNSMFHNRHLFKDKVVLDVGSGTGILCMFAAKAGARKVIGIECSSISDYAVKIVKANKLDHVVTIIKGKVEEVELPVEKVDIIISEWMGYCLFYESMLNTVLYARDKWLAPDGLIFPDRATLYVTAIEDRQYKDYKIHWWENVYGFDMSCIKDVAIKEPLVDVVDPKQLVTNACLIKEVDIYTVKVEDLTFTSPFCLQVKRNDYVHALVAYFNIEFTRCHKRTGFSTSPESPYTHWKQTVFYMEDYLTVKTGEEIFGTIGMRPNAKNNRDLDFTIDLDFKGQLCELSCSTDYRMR
# SIAE primary: human SIAE inhibitors, primary screen, biochemical, fluorescence polarization, FP-Rh probe, 1536-well HTS; Sialate O-acetylesterase (Homo sapiens), Q9HAT2; SIAE FP-Rh probe binding; inhibition, % at 9.66 µM; 370,000 tested, 0.69% active; AID 1053197, 2014;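 active = inhibition above a cutoff: mean of compounds within the control limits plus 3 SD of those, cut at about 17% in these data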;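 note: 0% = plate median of compound wells and 100% = probe without SIAE protein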
# HTRA1 inhibitor: HTRA1 serine protease inhibitors, primary screen, biochemical, fluorescence polarization, HTS. recombinant HTRA1, FP-rhodamine activity-based probe. inhibition, % at 5.96 µM. Q92743. AID 504803, 2011. 340,000 tested, 0.5% active; in the data active = inhibition above about 36%;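 note: 0% = enzyme with DMSO and 100% = wells lacking enzyme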
# rCAG bind conf: small molecules binding CAG repeat RNA – biochemical, fluorescence, confirmation; shares compounds with rCAG RNA binder; r(CAG) RNA repeat, TO-PRO-1 dye displacement fluorescence; inhibition, % at 3 µM; 4,300 tested, 70% active;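 active = inhibition above a per-plate cutoff, the mean inhibition of sample wells plus 3 SD, cut at about 35% in these data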;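 note: loss of TO-PRO-1 fluorescence as compound displaces dye from 1x1 AA loop RNA; 0% = DMSO only wells and 100% = 100 µM mitoxantrone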
# DNA CAG counter: displacement of TO-PRO-1 from CAG DNA duplex, counter-screen for rCAG RNA repeat binder project, biochemical, fluorescence, TO-PRO-1 dye, d(CAG) DNA oligo; AID 652068, 2013; 4,300 tested, 94% active; inhibition, % at 3 µM; shares compounds with rCAG RNA binder; d(CAG) DNA oligo TO-PRO-1 dye displacement;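 active = inhibition above its plate's cutoff, the mean test-well inhibition plus 3 SD, cut at about 4.8% in these data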;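 note: 0% = DNA dye mix with DMSO and 100% = 100 µM mitoxantrone; hits displace the dye from DNA and so lower well fluorescence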
# DNA CAG DR: inhibitors of DNA CAG/GTC TO-PRO-1 complex, dose response, counter-screen for rCAG RNA repeat binder project, biochemical, fluorescence, TO-PRO-1 dye; IC50, µM; 250 tested, 20% active; shares compounds with rCAG RNA binder; DNA CAG/GTC duplex TO-PRO-1 dye displacement fluorescence; in the data active = IC50 below about 10 µM
# An asterisk follows results filed as active; i = inactive; . = not tested or not shown.
SMILES,rCAG RNA binder,ABHD4 inh,PRMT1 inh,SIAE primary,HTRA1 inhibitor,rCAG bind conf,DNA CAG counter,others
CCOC(=O)c1c(NC(=O)c2cccs2)sc2c1CCC2,2,-3,-4,7,-2,.,.,
CC(C)OC(=O)c1c(NC(=O)C2CC=CCC2C(=O)O)sc2c1CCCCC2 (stereo unspecified),56*,0,0,4,-10,68*,22*,
COC(=O)N1C[C@H](OC(=S)Nc2ccc(OC)cc2OC)[C@H]2C[C@@H]1c1ccccc1O2,5,-10,4,-1,.,.,.,
CCOC(=O)c1c(NS(=O)(=O)Cc2ccccc2)sc2c1CCCC2,45*,9,4,15,-10,64*,21*,DNA CAG DR=>30
O=C(Nc1scc(-c2ccccc2)c1C(=O)O)c1ccccc1Cl,19,-8,1,2,-4,.,.,
O=C(Nc1nc(-c2ccc3ccccc3c2)cs1)c1ccc(N2C(=O)CCC2=O)cc1,5,3,16,-3,4,.,.,
COc1ccc(C2c3[nH]c4ccccc4c3C[C@H]3C(=O)N(c4ccccc4C(=O)N4CCC(C(=O)O)CC4)C(=O)N23)cc1 (stereo partly specified),29,3,-2,-4,4,.,.,
N#Cc1c(NC(=O)c2ccc(Cn3cc(Br)cn3)o2)sc2c1CCCCC2,15,-13,0,-17,-47,.,.,
NS(=O)(=O)c1ccc(Nc2nc(-c3cccc([N+](=O)[O-])c3)cs2)cc1,36*,-6,6,-8,-14,23,17*,
CC(C)Cc1csc(NC(=O)c2ccc(F)cc2)c1C(=O)O,35*,13,-1,3,-6,19,2,
COC(=O)[C@]12C[C@H](CC(=O)N3CCN(C(=O)C4CC4)CC3)C(=O)N(CCC3=CCCCC3)C1=C[C@H](C(C)(C)C)O[C@@H]2C,2,-2,-3,4,.,.,.,
O=C(/C=C(\Nc1cccc(Cl)c1F)c1ccccc1)c1ccccc1,6,-7,2,-6,.,.,.,
O=C(O)c1ccccc1C(=O)Nc1nc(-c2ccc3ccccc3c2)cs1,70*,-18,6,-10,-16,63*,26*,
CC1CCc2c(sc(NC(=O)/C=C/c3cccs3)c2C(=O)O)C1 (stereo unspecified),46*,2,-1,-1,-2,66*,26*,
O=C(NCc1n[nH]c(=S)n1-c1ccc(Cl)c(Cl)c1)c1ccc(S(=O)(=O)N2CCCCC2)cc1,36*,6,23*,4,-6,30,11*,
Cc1ccc(C(=O)Nc2scc(-c3ccccc3)c2C(=O)O)cc1,51*,1,6,-2,-14,34,8.8*,
O=C(/C=C/c1cccs1)Nc1scc(-c2ccccc2)c1C(=O)O,37*,-22,13,-33,-32,36*,11*,
CCOC(=O)c1c(NC(=O)c2c(C(=O)O)cccc2[N+](=O)[O-])sc2c1CCCC2,47*,-5,6,5,-1,34,10.0*,
COc1cc(C2C(C#N)=C(N)Oc3c2c(-c2ccccc2)nn3-c2ccccc2)cc(OC)c1OC (stereo unspecified),62*,20,0,23*,7,25,8.5*,
COc1ccc(-c2csc(NC(=O)c3ccccc3F)c2C(=O)O)cc1,48*,-9,6,1,-1,32,6.1*,
CC(=O)c1c(O)c(C)c(O)c2c1OC1=CC(=O)/C(=C(/C)N)C(=O)C12C (stereo unspecified),9,-7,1,-2,-36,.,.,
COC12CC(=O)C(C(C)=O)=C(O)C1(C)c1c(O)c(C)c(O)c(C(C)=O)c1O2 (stereo unspecified),55*,4,2,-11,.,67*,30*,
COC(=O)c1c(-c2cc(C)ccc2C)csc1NC(=O)C1CC=CCC1C(=O)O (stereo unspecified),30,-3,-2,2,-7,.,.,
C[C@H]1[C@@H](NC(=O)c2cccc(C(F)(F)F)c2)CC[C@@]23CCCN2C(=O)CCC[C@@H]13,.,7,-1,0,.,.,.,
NS(=O)(=O)c1ccc(Nc2nc(-c3ccc4ccccc4c3)cs2)cc1,52*,-43,21,6,2,36*,20*,
SMILES,rCAG RNA binder,ABHD4 inh,PRMT1 inh,SIAE primary,HTRA1 inhibitor,rCAG bind conf,DNA CAG counter,others
CC(C)c1ccc(C2c3[nH]c4ccccc4c3C[C@H]3C(=O)N(c4ccccc4C(=O)N4CCC[C@H]4C(=O)O)C(=O)N23)cc1 (stereo partly specified),46*,-13,-2,-18,-21,70*,27*,DNA CAG DR=i
CCOC(=O)c1sc(NC(=O)c2ccccc2C(=O)O)c(C(=O)OCC)c1C,45*,-11,8,-6,3,35*,7.7*,
Cn1cccc1C(=O)N1CCN(S(=O)(=O)c2cccc3ccccc23)CC1,5,-3,-2,-3,.,.,.,
CCOC(=O)c1c(NC(=O)c2cccc([N+](=O)[O-])c2C(=O)O)sc2c1CCCC2,31,-2,-4,4,-3,.,.,
CCOC(=O)c1c(NC(=O)c2ccco2)sc2c1CCCCC2,2,-1,-1,2,-1,.,.,
Cc1ccc(-c2nnc(SCc3ccc([N+](=O)[O-])cc3)n2-c2ccccc2)cc1,6,2,0,6,.,.,.,
CCOC(=O)c1c(CC(C)C)csc1NC(=O)c1ccccc1C(=O)O,47*,6,1,1,-2,45*,12*,
COC(=O)c1c(-c2ccc(C)cc2)csc1NC(=O)C1CC=CCC1C(=O)O (stereo unspecified),38*,-20,8,-2,-7,38*,8.5*,
Cc1ccc(-n2c(SCC(=O)c3ccc(O)c(O)c3)nnc2-c2ccccc2)cc1,39*,3,19,-22,.,37*,15*,
CCOC(=O)c1c(NC(=O)c2ccccc2C(=O)O)sc2c1CCC2,47*,4,3,8,-1,29,7.3*,
C=CCN1C(=O)[C@H](CC(=O)N2CCCC2)[C@@]2(C(=O)OCC)CCCC=C12,1,4,3,3,.,.,.,
